Experimental data: ChEMBL document CHEMBL4052694, “Discovery of novel 5-oxa-2,6-diazaspiro[3.4]oct-6-ene derivatives as potent, selective, and orally available somatostatin receptor subtype 5 (SSTR5) antagonists for treatment of type 2 diabetes mellitus” (Bioorg Med Chem, 2017)
≈ marks a conversion by molar mass, not a printed value. Calls of active or inactive are those of the source. The rule behind the calls is not given here.

Tests used:
[1] = biological target: T1, Somatostatin receptor type 5 (Mus musculus, UniProt O08858); experiment: Antagonist activity at mouse SSTR5 expressed in CHO cells assessed as inhibition of SST14-induced forskolin-stimulated intracellular cAMP level incubated for 15 mins followed by forskolin stimulation for 30 mins by HTRF assay; format: functional, cell-based
T1 sequence (O08858 whole entry): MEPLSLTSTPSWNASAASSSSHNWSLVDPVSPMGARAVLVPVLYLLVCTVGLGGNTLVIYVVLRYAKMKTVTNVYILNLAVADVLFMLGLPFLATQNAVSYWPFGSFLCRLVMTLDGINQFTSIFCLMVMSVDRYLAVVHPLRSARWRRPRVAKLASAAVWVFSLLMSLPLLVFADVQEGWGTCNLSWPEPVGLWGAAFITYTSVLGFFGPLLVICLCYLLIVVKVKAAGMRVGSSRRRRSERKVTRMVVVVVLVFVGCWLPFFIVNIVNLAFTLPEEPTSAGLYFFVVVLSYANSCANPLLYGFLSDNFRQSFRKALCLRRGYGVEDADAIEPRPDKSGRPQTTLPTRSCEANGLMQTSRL

[2] = biological target: hERG (KCNH2) (Homo sapiens, UniProt Q12809); experiment: Inhibition of human ERG expressed in CHO cells assessed as decrease in peak tail current at 30 uM after 5 mins at -80 mV holding potential by patch clamp assay relative to control; format: cell-based; conditions: CHO cells expressing human ERG
Method in brief: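 hERG-expressing CHO cells grown at 32 °C in Ham's F-12 with 10% FBS and Geneticin. Population patch clamp, perforated with 100 µg/mL amphotericin B. PBS with Ca/Mg outside; 140 mM KCl, 2 mM MgCl2, 1 mM EGTA, 20 mM HEPES pH 7.3 inside. Holding -80 mV, step to 40 mV for 2 s, then -50 mV for 2 s. Peak tail current compared before and after 5 min with compound at 30 µM, n = 4.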

[3] = biological target: Somatostatin receptor type 5 (Homo sapiens, UniProt P35346); experiment: Antagonist activity at human SSTR5 expressed in CHO cells assessed as inhibition of SST14-induced forskolin-stimulated intracellular cAMP level incubated for 15 mins followed by forskolin stimulation for 30 mins by HTRF assay; format: functional, cell-based
[4] = 1-octanol/aqueous buffer solution partition coefficient, log D of the compound at pH 7.4 by UV-vis/HPLC method; format: physicochemical
Method in brief: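 Octanol/buffer partition coefficient at pH 7.4, estimated chromatographically by HPLC with UV–vis detection, using conditions adapted from a published method.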

[5] = test system: Mus musculus; experiment: Antidiabetic activity in HFD-fed C57BL/6J mouse assessed as decrease in blood glucose AUC at 30 mg/kg, po pretreated for 1 hr followed by glucose challenge after 1 hr of compound dosing measured up to 120 mins post glucose challenge by OGTT; format: functional, organism-based
Method in brief: (§1)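 Male C57BL/6J mice on high-fat diet for ten days. Fasted overnight and grouped by weight and blood glucose at 12.5 h. Compound given orally at 1, 3, 10 or 30 mg/kg in 0.5% methylcellulose at 15 h; oral glucose 5 g/kg at 16 h.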

[6] = test system: Mus musculus; experiment: Antidiabetic activity in HFD-fed C57BL/6J mouse assessed as increase in insulin secretion at 30 mg/kg, po pretreated for 1 hr followed by glucose challenge by OGTT; format: functional, organism-based
[7] = test system: Mus musculus; experiment: Antidiabetic activity in HFD-fed C57BL/6J mouse assessed as decrease in blood glucose level at 30 mg/kg, po pretreated for 1 hr followed by glucose challenge by OGTT; format: functional, organism-based; method in brief: as §1
[8] = test system: Mus musculus; experiment: Toxicity in HFD-fed C57BL/6J mouse assessed as induction of hypoglycemia at 10 mg/kg, po after 1 hr; format: organism-based; conditions: in vivo
[9] = test system: Mus musculus; experiment: Antidiabetic activity in HFD-fed C57BL/6J mouse assessed as decrease in blood glucose level at 10 mg/kg, po pretreated for 1 hr followed by glucose challenge by OGTT; format: functional, organism-based; method in brief: as §1
[10] = test system: Mus musculus; experiment: Antidiabetic activity in HFD-fed C57BL/6J mouse assessed as decrease in blood glucose AUC at 10 mg/kg, po pretreated for 1 hr followed by glucose challenge after 1 hr of compound dosing measured up to 120 mins post glucose challenge by OGTT; format: functional, organism-based; method in brief: as §1
[11] = test system: Mus musculus; experiment: Antidiabetic activity in HFD-fed C57BL/6J mouse assessed as increase in insulin secretion at 10 mg/kg, po pretreated for 1 hr followed by glucose challenge by OGTT; format: functional, organism-based
[12] = Solubility of the compound in aqueous buffer solution at pH 6.8 after 18 hrs by HPLC analysis; format: physicochemical
Method in brief: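 0.4 mg compound in 0.4 mL aqueous buffer, pH 6.8 (Japanese Pharmacopoeia second disintegration fluid). Shaken at 500 rpm at 37 °C for 18 h, then filtered; dissolved concentration measured by HPLC.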

Somatostatin receptor type 5 (Homo sapiens, UniProt P35346), sequence (P35346 whole entry): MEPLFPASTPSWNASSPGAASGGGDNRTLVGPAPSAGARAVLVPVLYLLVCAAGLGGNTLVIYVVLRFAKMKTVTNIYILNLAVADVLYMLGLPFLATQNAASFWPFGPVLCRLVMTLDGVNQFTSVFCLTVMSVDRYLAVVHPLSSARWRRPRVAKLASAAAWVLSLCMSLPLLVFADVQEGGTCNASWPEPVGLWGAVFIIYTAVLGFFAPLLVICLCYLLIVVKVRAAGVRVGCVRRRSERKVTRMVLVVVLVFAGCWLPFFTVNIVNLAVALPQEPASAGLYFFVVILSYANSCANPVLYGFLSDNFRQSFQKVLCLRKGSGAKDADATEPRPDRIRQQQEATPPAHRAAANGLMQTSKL
hERG (KCNH2), sequence (Q12809 whole entry): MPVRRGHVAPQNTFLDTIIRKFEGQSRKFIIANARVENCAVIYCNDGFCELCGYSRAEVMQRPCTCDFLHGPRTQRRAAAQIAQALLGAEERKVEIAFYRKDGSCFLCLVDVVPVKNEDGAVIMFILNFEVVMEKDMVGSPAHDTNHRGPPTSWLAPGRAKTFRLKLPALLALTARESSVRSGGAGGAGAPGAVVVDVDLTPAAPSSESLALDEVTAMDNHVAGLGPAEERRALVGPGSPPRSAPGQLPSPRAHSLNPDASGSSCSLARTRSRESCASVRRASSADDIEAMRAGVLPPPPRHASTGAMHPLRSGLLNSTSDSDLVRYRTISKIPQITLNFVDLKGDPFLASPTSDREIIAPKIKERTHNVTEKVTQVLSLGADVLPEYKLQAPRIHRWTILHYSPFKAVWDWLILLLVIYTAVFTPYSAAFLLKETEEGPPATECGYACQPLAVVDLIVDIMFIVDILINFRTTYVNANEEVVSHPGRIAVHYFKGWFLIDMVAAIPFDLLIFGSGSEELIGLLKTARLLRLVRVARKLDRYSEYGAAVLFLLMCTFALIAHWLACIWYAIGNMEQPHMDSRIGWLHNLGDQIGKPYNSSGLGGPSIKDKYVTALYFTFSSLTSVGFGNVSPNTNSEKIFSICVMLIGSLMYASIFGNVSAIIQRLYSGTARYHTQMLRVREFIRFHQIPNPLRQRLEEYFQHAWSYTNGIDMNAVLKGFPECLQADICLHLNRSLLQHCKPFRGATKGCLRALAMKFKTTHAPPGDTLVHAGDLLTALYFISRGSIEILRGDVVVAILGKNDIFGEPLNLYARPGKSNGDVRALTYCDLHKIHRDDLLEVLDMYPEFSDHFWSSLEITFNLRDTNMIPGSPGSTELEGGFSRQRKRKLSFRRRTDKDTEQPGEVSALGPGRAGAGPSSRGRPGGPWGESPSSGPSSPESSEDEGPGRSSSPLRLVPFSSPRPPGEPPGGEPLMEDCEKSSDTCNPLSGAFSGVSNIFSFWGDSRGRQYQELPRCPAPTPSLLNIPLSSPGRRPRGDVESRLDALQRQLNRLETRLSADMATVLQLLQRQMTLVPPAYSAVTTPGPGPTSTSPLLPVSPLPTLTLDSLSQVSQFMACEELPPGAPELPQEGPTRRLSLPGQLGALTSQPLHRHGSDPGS

| Structure (SMILES) | IC50 [1] [nM] | inhibition at 5 min, 30 µM [2] [%] | IC50 [3] [nM] | logD [4] | other results |
| --- | --- | --- | --- | --- | --- |
| CCOc1cc(CN2CC3(CC([C@H]4CC[C@H](C(=O)O)CC4)=NO3)C2)cc(OCC)c1-c1ccc(F)cc1 | 38 | 15 | 30 | 3.2 |  |
| CCOc1cc(CN2CC3(CC(c4cccc(C(=O)O)c4)=NO3)C2)cc(OCC)c1-c1ccc(F)cc1 | 260 |  | 550 |  |  |
| CCOc1cc(CN2CC3(CC(CCC(=O)O)=NO3)C2)cc(OCC)c1-c1ccc(F)cc1 | 220 |  | 3200 |  |  |
| CCOc1cc(CN2CC3(CC(c4ccccc4C(=O)O)=NO3)C2)cc(OCC)c1-c1ccc(F)cc1 | > 10000 | 4.5 | > 10000 | 3.1 |  |
| CCOc1cc(C(C)N2CC3(CC(c4ccc(C(=O)O)cc4)=NO3)C2)cc(OCC)c1-c1ccc(F)cc1 (stereo unspecified) | 2000 | 14 | 95 | 3.6 |  |
| Cn1c(=O)cc(N2CCC[C@@H](N)C2)n(Cc2ccccc2C#N)c1=O |  |  |  |  | Activity [5]: Active; Activity [6]: Active; Activity [7]: Active |
| CCOc1cc(CN2CC3(CC([C@H]4CC[C@@H](C(=O)O)CC4)=NO3)C2)cc(OCC)c1-c1ccc(F)cc1 | 210 | 33 | 130 | 3.3 |  |
| COc1ccc(Cl)cc1C(=O)NCCc1ccc(S(=O)(=O)NC(=O)NC2CCCCC2)cc1 [GLYBURIDE] |  |  |  |  | Activity [8]: Toxic; Activity [9]: Active; Activity [10]: Active; Activity [11]: Active |
| CCOc1cc(CN2CC3(CC(c4ccc(C(=O)O)cc4)=NO3)C2)cc(OCC)c1-c1ccc(F)cc1 | 33 | 65 | 9 | 3.3 | solubility at 18 h [12]: 1.3 µg/mL (≈ 2.58 µM) |
| CCOc1cc(CN2CC3(CC(c4ccc(C(=O)O)cc4C)=NO3)C2)cc(OCC)c1-c1ccc(F)cc1 | 21 | 18 | 140 | 3.5 |  |
